≈ marks a conversion by molar mass, not a printed value.
Assays:
[1] = Chemical stability of the compound; format: physicochemical
[2] = Cmax in Sprague-Dawley rat at 1 mg/kg, iv; format: ADME, organism-based; design: dose 1 mg/kg, route intravenous; settings: in vivo
Salmonella typhimurium [3] = test: Induction of mutagenesis in Salmonella Typhimurium TA98 in absence of rat liver S9 fraction by Ames test; format: toxicity, organism-based; settings: salmonella enterica subsp. enterica serovar typhimurium
Method in brief: (§1)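 MicroAmes reverse mutation screen in Salmonella TA98 and TA100, preincubated with and without rat liver S9, at 0.25-250 μg/well.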

[4] = Half life in CD-1 mouse plasma at 40 mg/kg, po; format: ADME, organism-based; design: dose 40 mg/kg, route oral
Method in brief: (§2)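 CD-1 mice given a single oral dose of 40 mg/kg, suspended in 0.5% carboxymethylcellulose/0.08% Tween 80 in water. Plasma and lung samples quantified by LC-MS/MS. AUC extrapolated to infinity. Lung/plasma ratio is lung AUC divided by plasma AUC.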

[5] = Thermodynamic solubility of the compound at pH 7.4; format: physicochemical; settings: buffer, read-out: Therm_solubility
[6] = Oral bioavailability in Sprague-Dawley rat at 20 mg/kg; format: ADME, organism-based; settings: in vivo
[7] = Oral bioavailability in Beagle dog at 20 mg/kg; format: ADME, organism-based, Canis lupus familiaris; settings: in vivo
[8] = Metabolic stability of the compound in CD-1 mouse liver microsomes assessed as compound remaining after 1 hr; format: ADME, Microsome; settings: read-out: Stability
Method in brief: (§3)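 Pooled human or CD-1 mouse liver microsomes incubated with compound for 1 h. Percentage of compound remaining calculated from analyte/internal standard peak area ratios.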

[9] = AUC (0 to 72 hrs) in Beagle dog at 20 mg/kg, po; format: ADME, organism-based, Canis lupus familiaris; design: time < 72 hr, dose 20 mg/kg, route oral; settings: plasma
[10] = Half life in CD-1 mouse lung at 40 mg/kg, po; format: ADME, organism-based; design: dose 40 mg/kg, route oral; method in brief: as §2
[11] = Cmax in CD-1 mouse plasma at 40 mg/kg, po; format: ADME, organism-based; design: dose 40 mg/kg, route oral; method in brief: as §2
[12] = Tmax in Sprague-Dawley rat at 1 mg/kg, iv; format: ADME, organism-based; design: dose 1 mg/kg, route intravenous; settings: in vivo
[13] = tested on: Mycobacterium tuberculosis; test: Antimicrobial activity against Mycobacterium tuberculosis infected in chronic BALB/c mouse infection model assessed as fold reduction in lung CFU at 30 mg/kg, po administered daily 5 days a week for 8 weeks starting 50 days post-infection; format: functional
Method in brief: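 Chronic infection model: groups of 7 M. tb-infected BALB/c mice given 30 mg/kg orally, daily 5 days/week for 8 weeks, starting about 50 days postinfection. Lung CFU reduction expressed relative to the reference drug.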

[14] = Tmax in high fat diet fed Beagle dog at 20 mg/kg, po; format: ADME, organism-based, Canis lupus familiaris; design: dose 20 mg/kg, route oral; settings: in vivo
[15] = Cmax in Sprague-Dawley rat at 20 mg/kg, po; format: ADME, organism-based; design: dose 20 mg/kg, route oral; settings: in vivo
Salmonella typhimurium [16] = test: Induction of mutagenesis in Salmonella Typhimurium TA100 in absence of rat liver S9 fraction by Ames test; format: toxicity, organism-based; settings: salmonella enterica subsp. enterica serovar typhimurium; method in brief: as §1
[17] = Half life in Beagle dog at 20 mg/kg, po; format: ADME, organism-based, Canis lupus familiaris; design: dose 20 mg/kg, route oral; settings: in vivo
[18] = AUC (0 to 24 hrs) in Sprague-Dawley rat at 1 mg/kg, iv; format: ADME, organism-based; design: time < 24 hr, dose 1 mg/kg, route intravenous; settings: plasma
[19] = AUC (0 to infinity) in CD-1 mouse plasma at 40 mg/kg, po; format: ADME, organism-based; design: dose 40 mg/kg, route oral, time infinity; method in brief: as §2
[20] = Octanol-water partition coefficient, log P of the compound by shake-flask method; format: physicochemical
Method in brief: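 Octanol-water partition coefficient measured by the shake-flask method.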

[21] = Tmax in Beagle dog at 20 mg/kg, po; format: ADME, organism-based, Canis lupus familiaris; design: dose 20 mg/kg, route oral; settings: in vivo
[22] = Half life in high fat diet fed Beagle dog at 20 mg/kg, po; format: ADME, organism-based, Canis lupus familiaris; design: dose 20 mg/kg, route oral; settings: in vivo
[23] = Metabolic stability of the compound in human liver microsomes assessed as compound remaining after 1 hr; format: ADME, Microsome; settings: read-out: Stability; method in brief: as §3
[24] = Plasma protein binding in human at 10 uM; format: ADME, cell-free; settings: read-out: PPB (converted)
Method in brief: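 Human plasma protein binding measured by equilibrium dialysis, with overnight incubation of compound at 10 μM containing 1% DMSO.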

[25] = AUC (0 to 24 hrs) in Sprague-Dawley rat at 20 mg/kg, po; format: ADME, organism-based; design: time < 24 hr, dose 20 mg/kg, route oral; settings: plasma
[26] = Thermodynamic solubility of the compound at pH 1; format: physicochemical; settings: buffer, read-out: Therm_solubility
Salmonella typhimurium [27] = test: Induction of mutagenesis in Salmonella Typhimurium TA98 in presence of rat liver S9 fraction by Ames test; format: toxicity, organism-based; settings: salmonella enterica subsp. enterica serovar typhimurium; method in brief: as §1
[28] = Cmax in Beagle dog at 2 mg/kg, iv; format: ADME, organism-based, Canis lupus familiaris; design: dose 2 mg/kg, route intravenous; settings: in vivo
[29] = tested on: Mycobacterium tuberculosis; test: Antimicrobial activity against Mycobacterium tuberculosis infected in BALB/c mouse assessed as fold reduction in lung CFU at 100 mg/kg, po administered 11 days after post infection qd for 5 days per week for 3 weeks relative to PA-824; format: functional
Method in brief: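 Groups of 7 M. tb-infected BALB/c mice dosed orally at 100 mg/kg daily, 5 days/week for 3 weeks, starting on day 11 postinfection. Readout is the average lung CFU reduction in treated mice divided by the average CFU reduction in mice given the reference nitroimidazooxazine.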

Salmonella typhimurium [30] = test: Induction of mutagenesis in Salmonella Typhimurium TA100 in presence of rat liver S9 fraction by Ames test; format: toxicity, organism-based; settings: salmonella enterica subsp. enterica serovar typhimurium; method in brief: as §1
[31] = biological target: Voltage-gated inwardly rectifying potassium channel KCNH2 (Homo sapiens, UniProt Q12809); test: Inhibition of human Erg expressed in HEK293 cells by FAST patch clamp analysis; format: cell-based
[32] = AUC (0 to 72 hrs) in high fat diet fed Beagle dog at 20 mg/kg, po; format: ADME, organism-based, Canis lupus familiaris; design: time < 72 hr, dose 20 mg/kg, route oral; settings: plasma
[33] = Tmax in Sprague-Dawley rat at 20 mg/kg, po; format: ADME, organism-based; design: dose 20 mg/kg, route oral; settings: in vivo
[34] = Kinetic solubility of the compound in water at pH 7 by HPLC analysis; format: physicochemical; settings: read-out: Kinetic_solubility
[35] = Cmax in high fat diet fed Beagle dog at 20 mg/kg, po; format: ADME, organism-based, Canis lupus familiaris; design: dose 20 mg/kg, route oral; settings: in vivo
[36] = Half life in Beagle dog at 2 mg/kg, iv; format: ADME, organism-based, Canis lupus familiaris; design: dose 2 mg/kg, route intravenous; settings: in vivo
[37] = Cmax in CD-1 mouse lung at 40 mg/kg, po; format: ADME, organism-based; design: dose 40 mg/kg, route oral; method in brief: as §2
[38] = AUC (0 to infinity) in CD-1 mouse lung at 40 mg/kg, po; format: ADME, organism-based; design: dose 40 mg/kg, route oral, time infinity; method in brief: as §2
[39] = AUC (0 to 72 hrs) in Beagle dog at 2 mg/kg, iv; format: ADME, organism-based, Canis lupus familiaris; design: time < 72 hr, dose 2 mg/kg, route intravenous; settings: plasma
[40] = Cmax in Beagle dog at 20 mg/kg, po; format: ADME, organism-based, Canis lupus familiaris; design: dose 20 mg/kg, route oral; settings: in vivo
[41] = Half life in Sprague-Dawley rat at 1 mg/kg, iv; format: ADME, organism-based; design: dose 1 mg/kg, route intravenous; settings: in vivo
[42] = Tmax in Beagle dog at 2 mg/kg, iv; format: ADME, organism-based, Canis lupus familiaris; design: dose 2 mg/kg, route intravenous; settings: in vivo

Sequence of Voltage-gated inwardly rectifying potassium channel KCNH2 (Q12809 whole entry): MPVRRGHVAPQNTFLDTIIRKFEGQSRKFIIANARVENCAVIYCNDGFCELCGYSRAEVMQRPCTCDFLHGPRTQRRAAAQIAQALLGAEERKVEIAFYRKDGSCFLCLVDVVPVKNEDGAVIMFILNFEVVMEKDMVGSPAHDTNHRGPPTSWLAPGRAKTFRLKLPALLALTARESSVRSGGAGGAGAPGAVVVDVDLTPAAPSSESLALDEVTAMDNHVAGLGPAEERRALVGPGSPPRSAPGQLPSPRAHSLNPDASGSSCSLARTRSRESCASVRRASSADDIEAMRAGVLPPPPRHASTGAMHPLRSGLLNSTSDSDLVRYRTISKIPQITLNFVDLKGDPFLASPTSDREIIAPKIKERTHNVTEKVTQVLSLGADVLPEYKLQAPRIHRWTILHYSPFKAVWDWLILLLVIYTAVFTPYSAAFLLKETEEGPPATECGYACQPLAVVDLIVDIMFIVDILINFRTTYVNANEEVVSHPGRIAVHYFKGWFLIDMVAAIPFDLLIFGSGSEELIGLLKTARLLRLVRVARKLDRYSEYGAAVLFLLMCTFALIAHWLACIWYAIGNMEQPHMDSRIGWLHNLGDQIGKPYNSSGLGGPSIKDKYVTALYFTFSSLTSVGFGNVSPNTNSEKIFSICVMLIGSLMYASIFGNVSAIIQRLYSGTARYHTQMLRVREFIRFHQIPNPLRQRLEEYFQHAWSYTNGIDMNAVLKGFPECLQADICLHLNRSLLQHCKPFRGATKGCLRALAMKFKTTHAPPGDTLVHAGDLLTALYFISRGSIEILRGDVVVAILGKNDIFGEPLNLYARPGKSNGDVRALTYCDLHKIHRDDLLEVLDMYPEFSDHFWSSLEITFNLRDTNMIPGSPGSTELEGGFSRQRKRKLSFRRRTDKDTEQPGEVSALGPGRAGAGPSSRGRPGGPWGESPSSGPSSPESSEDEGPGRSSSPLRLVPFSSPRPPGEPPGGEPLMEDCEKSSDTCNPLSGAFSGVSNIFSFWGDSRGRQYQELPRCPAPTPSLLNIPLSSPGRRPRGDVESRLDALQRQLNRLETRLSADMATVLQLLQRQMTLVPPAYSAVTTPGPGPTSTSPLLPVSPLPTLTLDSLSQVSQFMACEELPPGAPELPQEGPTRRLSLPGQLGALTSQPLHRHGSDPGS

O=C(N[C@@H]1COc2nc([N+](=O)[O-])cn2C1)Oc1ccc(OC(F)(F)F)cc1
Stability [1]: Unstable

O=C(O[C@@H]1COc2nc([N+](=O)[O-])cn2C1)N1CCN(c2ccc(OC(F)(F)F)cc2)CC1
Cmax [2]: 700 ng/mL | Activity (Salmonella typhimurium [3]): Non-toxic | half-life [4]: 10.5 h | solubility thermodynamic [5]: 33 µM (≈ 15.1 µg/mL) | bioavailability [6]: 57% | bioavailability [7]: 84% | remaining at 1 h [8]: 85% | AUC(0-t) at 72 h [9]: 232000 ng·h/mL | half-life [10]: 10.5 h | Cmax [11]: 2500 ng/mL | Tmax [12]: 4.98 min | fold change (FC) [13]: 0.92 | Tmax [14]: 12 h | Cmax [15]: 4400 ng/mL | Activity (Salmonella typhimurium [16]): Non-toxic | half-life [17]: 29 h | AUC(0-t) at 24 h [18]: 5930 ng·h/mL | AUC(0-inf) [19]: 53400 ng·h/mL | logP [20]: 2.82 | Tmax [21]: 8 h | half-life [22]: 30 h | remaining at 1 h [23]: 82% | fraction unbound at 10 µM [24]: 0.09 | AUC(0-t) at 24 h [25]: 67400 ng·h/mL | solubility thermodynamic [26]: 169 µM (≈ 77.3 µg/mL) | Activity (Salmonella typhimurium [27]): Non-toxic | Cmax [28]: 1700 ng/mL | fold change (FC) [29]: 5.2 | Activity (Salmonella typhimurium [30]): Non-toxic | IC50 [31]: > 30 µM | AUC(0-t) at 72 h [32]: 182000 ng·h/mL | Tmax [33]: 5 h | solubility kinetic [34]: 17 µg/mL (≈ 37.2 µM) | Cmax [35]: 5200 ng/mL | half-life [36]: 28 h | Cmax [37]: 11700 ng/mL | AUC(0-inf) [38]: 169000 ng·h/mL | AUC(0-t) at 72 h [39]: 27600 ng·h/mL | Cmax [40]: 5800 ng/mL | half-life [41]: 8.3 h | Tmax [42]: 0.5 h

Reference: ChEMBL document CHEMBL1944507, “Structure-activity relationships for amide-, carbamate-, and urea-linked analogues of the tuberculosis drug (6S)-2-nitro-6-{[4-(trifluoromethoxy)benzyl]oxy}-6,7-dihydro-5H-imidazo[2,1-b][1,3]oxazine (PA-824)” (J Med Chem, 2012)
